Read-outs that look alike come from different tables or passages of the source.
What was measured:
BCRP = details: cited from earlier work
[1] = Small-animal PET imaging of [11C]-1 in wild-type and transporter knockout mice; type: in vivo; details: for Brain AUC / Brain-blood ratio, 25 min / Brain concentration, 25 min: total radioactivity, mean±SD; for Brain AUC: 0-60 min; for Brain AUC / Brain concentration, 25 min: n=3; for AUC of brain TACs, fold higher compared to wild-type animals: p=0.0495
Method in brief: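 Female mice, 25-30 g, three per genotype. Isoflurane 2.5% to induce, 1.5-2% by mask to maintain, warmed to about 38°C. About 0.1 mL radiotracer (28±16 MBq) into the lateral tail vein. Whole-brain PET TACs as %ID/g; AUC from zero to the last time point. Brain %ID/g at 25 min divided by whole-blood %ID/g from a separate group (one mouse per genotype) gives brain-blood ratio. Mean±SD; Mann-Whitney U versus wild-type.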

[2] = Stability testing in formulation solution for i.v. injection; type: physicochemical; details: at least 2 h at room temperature; 0.9% aq. saline/ethanol/polyethylene glycol 300; HPLC system A
[3] = Stability testing in mouse plasma in vitro; type: in vitro ADME; details: 37°C, 30 min, SPE/HPLC
Method in brief: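 Citrated mouse plasma (0.5 mL) mixed with 20 µL formulated radiotracer (about 40 MBq). Held 30 min at 37°C in a shaking water bath. Then C18 solid-phase extraction: acidified load, H2O wash, MeOH elution. Fractions analysed by radio-HPLC, reversed-phase column, CH3CN/MeOH/NH4OAc pH 5.0, UV 227 nm, to find the polar labelled species.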

[4] = type: in vivo, mice; details: for total plasma radioactivity recovered in SPE fraction 3 (MeOH) / percentage of unchanged [11C]-1 in mouse plasma / Blood concentration, 25 min: n=1; for percentage of unchanged [11C]-1 in mouse plasma: 25 min after tracer injection; for percentage of total brain radioactivity in the form of unchanged [11C]-1: brain tissue extract, HPLC system A; for Blood concentration, 25 min: total radioactivity; for mean brain-to-plasma ratio of unchanged [11C]-1, fold higher compared to wild-type animals: 25 min, p=0.0495; for Kp at 25 min: mouse, brain and plasma, intravenous, Brain-plasma ratio of unchanged [11C]-1, 25 min, mean±SD
Method in brief: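 Female mice, 25-30 g, one per genotype, given radiotracer i.v. At 25 min: cardiac blood into heparin, spun 3,000×g, 5 min, 21°C, for plasma. Blood and plasma weighed, gamma-counted (cross-calibrated with PET), decay-corrected, %ID/g. Plasma spiked with unlabelled carrier, acidified, run through tC18 SPE (H2O wash, MeOH elution). H2O and MeOH fractions went to reversed-phase HPLC (pH 5.0, 35°C) and Aminex HPLC, UV 227 nm. Brain homogenised in saline, CH3CN-extracted, supernatant HPLC.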

[5] = rats; time course of a 1 h PET scan; cited from earlier work
[6] = Bcrp1(−/−) mice, 25 min after injection
[7] = Mdr1a/b(−/−) mice, 25 min after injection
[8] = wild-type mice, 25 min after injection

COC(=O)c1ccc(C(=O)Nc2ccc(CCN3CCc4cc(OC)c(OC)cc4C3)cc2)cc1NC(=O)c1ccc2ccccc2n1 [Compound 1, Methyl 4-((4-(2-(6,7-dimethoxy-1,2,3,4-tetrahydroisoquinolin-2-yl)ethyl)phenyl)amino-carbonyl)-2-(quinoline-2-carbonylamino)benzoate]
selectivity for inhibition of BCRP over P-gp (BCRP; in vitro transport assays): approximately 500 fold
IC50 (BCRP; read-out: half-maximum inhibitory concentration (IC50), BCRP-mediated transport of mitoxantrone, topotecan-resistant MCF-7 breast cancer cells): 60 nM

COc1cc2c(cc1OC)CN(CCc1ccc(NC(=O)c3ccc(C(=O)O[11CH3])c(NC(=O)c4ccc5ccccc5n4)c3)cc1)CC2 [[^11C]-1, [^11C]Methyl 4-((4-(2-(6,7-dimethoxy-1,2,3,4-tetrahydroisoquinolin-2-yl)ethyl)phenyl)amino-carbonyl)-2-(quinoline-2-carbonylamino)benzoate]
Brain AUC ([1]; Bcrp1(−/−) mice): 3.1±0.2 h·%ID/g
Brain-blood ratio, 25 min ([1]; Bcrp1(−/−) mice): 1.6±0.1
Brain concentration, 25 min ([1]; Bcrp1(−/−) mice): 3.5±0.2 %ID/g
AUC of brain TACs, fold higher compared to wild-type animals ([1]; Mdr1a/b(−/−) mice): 1.3 fold
Brain AUC ([1]; Mdr1a/b(−/−) mice): 3.6±0.6^† h·%ID/g
Brain-blood ratio, 25 min ([1]; Mdr1a/b(−/−) mice): 1.7±0.3
Brain concentration, 25 min ([1]; Mdr1a/b(−/−) mice): 4.2±0.8 %ID/g
Brain AUC ([1]; Mdr1a/b(−/−)Bcrp1(−/−) mice): 5.1±0.9^† h·%ID/g
Brain-blood ratio, 25 min ([1]; Mdr1a/b(−/−)Bcrp1(−/−) mice): 3.2±0.6
Brain concentration, 25 min ([1]; Mdr1a/b(−/−)Bcrp1(−/−) mice): 5.8±1.2 %ID/g
AUC of brain TACs, fold higher compared to wild-type animals ([1]; triple knockout (Mdr1a/b(−/−)Bcrp1(−/−)) mice): 1.8 fold
Brain AUC ([1]; wild-type mice): 2.8±0.2 h·%ID/g
Brain-blood ratio, 25 min ([1]; wild-type mice): 1.5±0.1
Brain concentration, 25 min ([1]; wild-type mice): 3.2±0.2 %ID/g
stability in formulation solution for i.v. injection [2]: 100%
total radioactivity degraded to an unidentified polar radiolabelled species [3]: > 98%
total plasma radioactivity recovered in SPE fraction 3 (MeOH) [4, 6]: 19%
percentage of unchanged [11C]-1 in mouse plasma ([4]; Bcrp1(−/−) mice): 14%
percentage of total brain radioactivity in the form of unchanged [11C]-1 [4, 6]: 25%
Blood concentration, 25 min ([4]; Bcrp1(−/−) mice): 2.3 %ID/g
mean brain-to-plasma ratio of unchanged [11C]-1, fold higher compared to wild-type animals ([4]; Mdr1a/b(−/−) mice): 4.8 fold
total plasma radioactivity recovered in SPE fraction 3 (MeOH) [4, 7]: 28%
percentage of unchanged [11C]-1 in mouse plasma ([4]; Mdr1a/b(−/−) mice): 17%
percentage of total brain radioactivity in the form of unchanged [11C]-1 [4, 7]: 62%
Blood concentration, 25 min ([4]; Mdr1a/b(−/−) mice): 2.5 %ID/g
mean brain-to-plasma ratio of unchanged [11C]-1, fold higher compared to wild-type animals ([4]; Mdr1a/b(−/−)Bcrp1(−/−) mice): 10.3 fold
total plasma radioactivity recovered in SPE fraction 3 (MeOH) ([4]; Mdr1a/b(−/−)Bcrp1(−/−) mice, 25 min after injection): 18%
percentage of unchanged [11C]-1 in mouse plasma ([4]; Mdr1a/b(−/−)Bcrp1(−/−) mice): 11%
Blood concentration, 25 min ([4]; Mdr1a/b(−/−)Bcrp1(−/−) mice): 1.8 %ID/g
total plasma radioactivity in the form of unchanged parent ([4]; mouse plasma extracts, 25 min after injection, range over the 4 mouse types): 11-17%
Kp at 25 min ([4]; Bcrp1(−/−) mice): 2.1 ± 0.1
Kp at 25 min ([4]; Mdr1a/b(−/−) mice): 8.6 ± 1.6
Kp at 25 min ([4]; Mdr1a/b(−/−)Bcrp1(−/−) mice): 18.3 ± 3.7
Kp at 25 min ([4]; wild-type mice): 1.8 ± 0.1
total plasma radioactivity recovered in SPE fraction 3 (MeOH) [4, 8]: 25%
percentage of unchanged [11C]-1 in mouse plasma ([4]; wild-type mice): 13%
percentage of total brain radioactivity in the form of unchanged [11C]-1 [4, 8]: 12%
Blood concentration, 25 min ([4]; wild-type mice): 2.1 %ID/g

COc1cc2c(cc1OC)CN(CCc1ccc(NC(=O)c3cc(OC)c(OC)cc3NC(=O)c3cnc4ccccc4c3)cc1)CC2 [tariquidar]
metabolism in vivo [5]: hardly metabolized

From article PMC3690702 (Nuclear medicine and biology, 2010)
